Test results: ChEMBL document CHEMBL1212703, “Identification of RIP1 kinase as a specific cellular target of necrostatins” (Nat Chem Biol, 2008)
Residue numbers refer to the chain shown, from its start. Active and inactive are the calls of the source. The calls are words filed in the database; no cut-off is given here. Peptide text beside a SMILES is read from it. * marks the point of attachment. Cbz = O=C(OCc1ccccc1)*; CH2F = FC*

Columns and labels:
[1] = system: T1, Receptor-interacting serine/threonine-protein kinase 1 (Homo sapiens), Q13546 [K45M]; test: Inhibition of human RIP1 K45M mutant autophosphorylation expressed in FADD deficient human Jurkat cells at 10 to 30 uM; format: cell-based
T1 sequence (whole entry): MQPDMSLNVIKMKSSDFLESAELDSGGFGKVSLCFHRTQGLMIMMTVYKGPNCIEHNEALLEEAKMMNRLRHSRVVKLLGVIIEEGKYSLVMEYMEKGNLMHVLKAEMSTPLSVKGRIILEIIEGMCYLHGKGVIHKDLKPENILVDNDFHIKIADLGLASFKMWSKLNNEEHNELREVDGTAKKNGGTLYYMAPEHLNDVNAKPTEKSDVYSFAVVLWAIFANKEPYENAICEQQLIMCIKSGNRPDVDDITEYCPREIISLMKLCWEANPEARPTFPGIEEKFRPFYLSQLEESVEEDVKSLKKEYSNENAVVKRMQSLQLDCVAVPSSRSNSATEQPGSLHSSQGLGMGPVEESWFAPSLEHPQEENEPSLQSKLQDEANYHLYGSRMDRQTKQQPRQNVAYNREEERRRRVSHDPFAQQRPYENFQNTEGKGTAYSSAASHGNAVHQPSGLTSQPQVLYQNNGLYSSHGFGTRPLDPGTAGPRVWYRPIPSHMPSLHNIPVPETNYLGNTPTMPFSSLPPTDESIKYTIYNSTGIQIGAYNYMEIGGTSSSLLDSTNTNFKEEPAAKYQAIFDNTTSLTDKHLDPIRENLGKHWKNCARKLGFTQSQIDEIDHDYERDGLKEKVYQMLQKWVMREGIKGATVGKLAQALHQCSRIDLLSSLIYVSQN

[2] = system: T1, Receptor-interacting serine/threonine-protein kinase 1 (Homo sapiens), Q13546 [K45M]; test: Inhibition of human RIP1 K45M mutant autophosphorylation expressed in Sf9 cells at 10 to 30 uM
HEK-293T [3] = test: Inhibition of TNF-alpha-induced NF-kappaB activation expressed in HEK293T cells by luciferase reporter gene assay; format: cell-based
How it was run: (§1)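 293T cells, 1.2*10^6/well, cotransfected with pNFkB-Luc and pRSV-β-galactosidase control; 48 h later stimulated with 10 ng ml-1 human TNFα for 4 h with 30 µM compound. Luciferase (Bright-Glo) normalized to β-gal activity (ONPG, 30 °C, A420). Results expressed as fold over unstimulated cells; s.d. shown.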

Jurkat [4] = test: Inhibition of TNF-alpha-induced NF-kappaB activation expressed in FADD deficient human Jurkat cells by luciferase reporter gene assay; format: cell-based
How it was run: (§2)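 FADD-deficient Jurkat cells carrying a lentiviral NF-kB luciferase reporter, 2*10^4 cells/well, stimulated with 10 ng ml-1 human TNFα for 4 h with 30 µM compound. Luminescence read by Bright-Glo. Values given as fold luciferase increase over unstimulated cells; s.d. shown.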

[5] = system: T1, Receptor-interacting serine/threonine-protein kinase 1 (Homo sapiens), Q13546 [K45M]; test: Inhibition of human RIP1 K45M mutant autophosphorylation expressed in HEK293T cells; format: cell-based; conditions: HEK-293T
Jurkat [6] = test: Inhibition of cellular necroptosis in TNFalpha treated FADD deficient human Jurkat cells; format: functional, cell-based
Jurkat [7] = test: Inhibition of cellular necroptosis in TNFalpha treated FADD and RIP1 deficient human Jurkat cells at 30 uM; format: functional, cell-based
[8] = biological target: T2, Receptor-interacting serine/threonine-protein kinase 1 (Homo sapiens) (UniProt Q13546); test: (§3) Inhibition of endogenous RIP1 autophosphorylation in human Jurkat cells; format: cell-based
T2 sequence (whole entry): T1 sequence (whole entry) with M45K
How it was run: (§4)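 RIP1 immunoprecipitated from Jurkat cells and autophosphorylated in vitro across a titration of compound. Autophosphorylation quantified by phosphorimager; EC50 derived by nonlinear regression curve fitting. An aliquot of each reaction was blotted for RIP1 to check protein input.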

[9] = system: T1, Receptor-interacting serine/threonine-protein kinase 1 (Homo sapiens), Q13546 [K45M]; test: Inhibition of human RIP1 K45M mutant autophosphorylation expressed in Sf9 cells
[10] = biological target: T3, Heat shock protein HSP90 (Homo sapiens) (UniProt P07900+P08238); test: Inhibition of FITC-geldanamycin binding to HSP90 in human Jurkat cell lysates at 30 uM by fluorimetric assay; format: cell-free
[11] = biological target: T3, Heat shock protein HSP90 (Homo sapiens); test: Inhibition of to HSP90 in FADD deficient human Jurkat cells assessed as RIP protein degradation at 30 uM by Western blot; format: cell-based
How it was run: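 FADD-deficient Jurkat cells exposed to 30 µM compound for 16 hr; RIP1 levels then assessed by western blot against anti-RIP1, with tubulin as loading control.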

HEK-293T [12] = test: Inhibition of TNF-alpha-induced NF-kappaB activation expressed in HEK293T cells at 30 uM by luciferase reporter gene assay; format: cell-based; how it was run: as §1
Jurkat [13] = test: Inhibition of TNF-alpha-induced NF-kappaB activation expressed in FADD deficient human Jurkat cells at 30 uM by luciferase reporter gene assay; format: cell-based; how it was run: as §2
[14] = biological target: Receptor-interacting serine/threonine-protein kinase 2 (Homo sapiens) (UniProt O43353); test: Inhibition of human RIP2 autophosphorylation expressed in HEK293T cells; format: cell-based; conditions: HEK-293T
How it was run: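 Myc-tagged RIP2 was transiently expressed in 293T cells, immunoprecipitated with anti-Myc antibody (clone 9E10), and used in an in vitro autophosphorylation kinase reaction with compound at the indicated concentrations, with DMSO as the vehicle.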

[15] = biological target: T4, Receptor-interacting serine/threonine-protein kinase 1 (Homo sapiens, UniProt Q13546); test: as §3; format: cell-based; how it was run: as §4
T4 sequence (Q13546 whole entry): T1 sequence (whole entry) with M45K

[16] = biological target: Receptor-interacting serine/threonine-protein kinase 3 (Homo sapiens) (UniProt Q9Y572); test: Inhibition of human RIP3 autophosphorylation expressed in HEK293T cells; format: cell-based; conditions: HEK-293T
Jurkat [17] = test: Inhibition of cellular necroptosis in TNFalpha treated […] human Jurkat cells expressing RIP1 S161E mutant at 30 uM; format: functional, cell-based
Jurkat [18] = test: Inhibition of cellular necroptosis in TNFalpha treated […] human Jurkat cells expressing RIP1 F162E mutant at 30 uM; format: functional, cell-based
[19] = system: T5, Receptor-interacting serine/threonine-protein kinase 1 (Homo sapiens), Q13546 [S161E]; conditions: HEK-293T, 100 uM
T5 sequence (whole entry): T1 sequence (whole entry) with M45K, S161E

[20] = system: T5, Receptor-interacting serine/threonine-protein kinase 1 (Homo sapiens), Q13546 [S161E]; test: Inhibition of human RIP1 S161E mutant autophosphorylation expressed in HEK293T cells at 10 to 30 uM; format: cell-based; conditions: HEK-293T

Chain of Receptor-interacting serine/threonine-protein kinase 2 (Homo sapiens) (O43353 whole entry): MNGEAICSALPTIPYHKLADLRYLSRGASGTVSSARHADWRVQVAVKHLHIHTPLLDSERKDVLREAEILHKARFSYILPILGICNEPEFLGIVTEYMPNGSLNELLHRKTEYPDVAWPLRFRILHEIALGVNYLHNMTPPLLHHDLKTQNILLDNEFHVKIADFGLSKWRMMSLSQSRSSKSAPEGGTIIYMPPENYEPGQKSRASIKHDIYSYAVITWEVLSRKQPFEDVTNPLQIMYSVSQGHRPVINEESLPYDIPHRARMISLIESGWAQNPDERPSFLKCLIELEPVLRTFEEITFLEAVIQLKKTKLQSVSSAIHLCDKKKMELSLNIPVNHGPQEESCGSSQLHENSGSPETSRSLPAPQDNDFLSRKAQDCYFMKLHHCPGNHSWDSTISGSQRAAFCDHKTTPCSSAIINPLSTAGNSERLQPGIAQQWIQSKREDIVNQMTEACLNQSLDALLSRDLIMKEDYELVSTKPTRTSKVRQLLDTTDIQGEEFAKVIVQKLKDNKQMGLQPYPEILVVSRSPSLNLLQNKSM
Chain of Receptor-interacting serine/threonine-protein kinase 3 (Homo sapiens) (Q9Y572 whole entry, looked up): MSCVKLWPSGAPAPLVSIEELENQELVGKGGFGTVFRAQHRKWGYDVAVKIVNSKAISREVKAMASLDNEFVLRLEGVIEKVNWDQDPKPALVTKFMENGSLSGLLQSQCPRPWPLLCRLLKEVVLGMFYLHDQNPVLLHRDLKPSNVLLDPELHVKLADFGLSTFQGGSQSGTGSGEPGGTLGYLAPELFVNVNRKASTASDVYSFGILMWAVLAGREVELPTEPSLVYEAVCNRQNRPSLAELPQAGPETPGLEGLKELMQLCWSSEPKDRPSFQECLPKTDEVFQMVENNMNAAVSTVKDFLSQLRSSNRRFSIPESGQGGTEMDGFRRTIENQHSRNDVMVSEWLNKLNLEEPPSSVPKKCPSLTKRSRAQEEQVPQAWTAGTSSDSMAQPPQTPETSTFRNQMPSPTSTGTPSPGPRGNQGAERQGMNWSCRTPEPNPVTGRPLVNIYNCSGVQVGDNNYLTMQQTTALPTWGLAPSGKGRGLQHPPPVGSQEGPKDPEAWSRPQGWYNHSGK

With COC1=C2C[C@@H](C)C[C@H](OC)[C@H](O)[C@@H](C)/C=C(\C)[C@H](OC(N)=O)[C@@H](OC)/C=C\C=C(/C)C(=O)NC(=CC1=O)C2=O the inhibition [1] was “inactive”, the inhibition [2] was “inactive” and the inhibition (HEK-293T [3]) was “Active”. The inhibition (Jurkat [4]) was “Active”.

With COc1ccc([C@H]2[C@H]3CCc4c(OC)cccc4C3=NN2C(C)=O)cc1 the inhibition [5] was “inactive” and the EC50 (Jurkat [6]) was over 100 µM.

In the case of C[C@@H]1C[C@@H]([C@H](O)CC2CC(=O)NC(=O)C2)C(=O)[C@@H](C)C1, the inhibition (Jurkat [7]) is reported as “inactive”.

CN1CC(Cc2c[nH]c3c(Cl)cccc23)NC1=O (stereo not drawn) showed an EC50 (Jurkat [6]) of over 100 µM.

For CN1C(=O)C(Cc2c[nH]c3c(Cl)cccc23)NC1=S (stereo not drawn), the inhibition [5] was “Active”.

For O=C1NC(=S)NC1Cc1c[nH]c2ccccc12 (stereo not drawn), the inhibition [5] was “inactive”, the inhibition [8] was “inactive” and the EC50 (Jurkat [6]) was over 100 µM. For the same molecule, the inhibition [9] was “inactive”.

For COC(=O)C[C@H](NC(=O)[C@H](C)NC(=O)[C@@H](NC(=O)OCc1ccccc1)C(C)C)C(=O)CF (Cbz-Val-Ala-Asp(OMe)-CH2F), the inhibition (Jurkat [7]) was “inactive”.

For CN1C(=O)C(C)(Cc2c[nH]c3ccccc23)NC1=S (stereo not drawn), the inhibition [5] was “inactive” and the EC50 (Jurkat [6]) was over 100 µM.

With COc1ccc(-n2c(SCC#N)nc3sc4c(c3c2=O)CCCC4)cc1 the inhibition [5] was “Active”, the inhibition [9] was “inactive” and the inhibition [1] was “Active”. For the same molecule, the inhibition [10] was “inactive”, the inhibition [11] was “inactive” and the inhibition (HEK-293T [12]) was “inactive”. The inhibition (Jurkat [13]) was “inactive”.

In the case of CN1C(=O)C(Cc2cn(C)c3ccccc23)NC1=S (stereo not drawn), the inhibition [5] is reported as “inactive” and the EC50 (Jurkat [6]) is reported as 33 µM.

O=[N+]([O-])c1ccc(-c2nc(-c3ccc(F)cc3)c(-c3ccncc3)[nH]2)cc1 was tested, and the inhibition [14] was “Active”.

With CN1C(=O)C(Cc2c[nH]c3ccccc23)NC1=S (stereo not drawn) [NECROSTATIN] the inhibition [5] was “Dose-dependent effect”, the EC50 [15] was 0.182 µM and the inhibition [9] was “Active”. The inhibition [14] was “inactive”, the inhibition [16] was “inactive” and the inhibition (Jurkat [17]) was “inactive”. The inhibition (Jurkat [18]) was “inactive”, the inhibition [10] was “inactive” and the inhibition [11] was “inactive”. For the same molecule, the inhibition (HEK-293T [12]) was “inactive”, the inhibition (Jurkat [13]) was “inactive” and the inhibition [19] was “inactive”.

In the case of COc1ccc([C@H]2[C@H]3CCc4ccccc4C3=NN2C(C)=O)cc1, the inhibition [5] is reported as “Active”, the EC50 (Jurkat [6]) is reported as 0.29 µM and the inhibition [9] is reported as “Active”. For the same molecule, the inhibition (Jurkat [17]) was “Active”, the inhibition [1] was “Active” and the inhibition [20] was “Active”. The inhibition [10] was “inactive”, the inhibition [11] was “inactive” and the inhibition (HEK-293T [12]) was “inactive”. For the same molecule, the inhibition (Jurkat [13]) was “inactive”.

In the case of CN1C(=O)NC(Cc2c[nH]c3ccccc23)C1=O (stereo not drawn), the inhibition [5] is reported as “Active”.

In the case of CN1C(=O)C(Cc2c[nH]c3ccccc23)N(C)C1=S (stereo not drawn), the inhibition [5] is reported as “inactive” and the EC50 (Jurkat [6]) is reported as 78 µM.

N#CCSc1nc2sc3c(c2c(=O)n1-c1ccccc1)CCCC3 was tested, and the inhibition [5] was “inactive” and the EC50 (Jurkat [6]) was over 100 µM.
